# Data taken from PubChem BioAssay.
# Active and inactive are the calls of the source.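 Rule for the calls, unless noted: active = fluorescence slope after compound addition differing from the mean of all tested samples at 99.7% confidence, mostly higher but some lower; inactive = the rest.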
# What was measured:
# [1] = inhibitors of TNFa-induced NFkB p65 translocation, primary screen, imaging, HUVEC, MLSMR starter and 10KST1 sets (AID 438;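 active = inhibition above 20% together with a positive visual image hit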;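 note: compound added about 3h40 before a 20 min TNFalpha stimulation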;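 for inhibition: signal is the nuclear over cytoplasmic p65 intensity ratio per well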); conditions: HUVEC TNFa-induced p65 nuclear translocation; cell count: measured here: nuclei count (cytotoxicity indicator), at 2.08 µM; inhibition: at 2 µM, stronger effect = higher value, 0% TNFa-plus-vehicle, 100% no-TNFa wells
# [2] = inhibitors of mutant huntingtin aggregation, primary screen, imaging, exon1htt(103Q)mCFP cells, high-content imaging (AID 483;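 active = visual image review flags a hit and inhibition of aggregation exceeds 20%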;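 note: compound exposure lasted 3 days before fixation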;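 for nuclei count: percent of the per-plate median nuclei count of sample wells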); conditions: exon1htt(103Q)mCFP cell line, aggregate imaging, at 2 µM; inhibition of aggregation: stronger effect = higher value; nuclei count: measured here: cell count, toxicity
# [3] = inhibitors of E-selectin induction by TNFa, primary screen, imaging, HUVEC, immunofluorescence, MLSMR starter and 10KST1 sets (AID 487;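 active = visually confirmed hit in the image check and inhibition above 20%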;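 for inhibition: signal is fraction of cell area covered by stained E-selectin grains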;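 for nuclei count: 100% = median nuclei count of all wells on the same plate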); conditions: HUVEC TNFalpha-induced E-selectin immunofluorescence imaging, at 2 µM; inhibition: stronger effect = higher value; nuclei count: measured here: cell number, toxicity
# [4] = target: Voltage-gated potassium channel subunit beta-2 (Rattus norvegicus) (UniProt P62483); assay: KvBeta enzyme negative modulators, primary screen, biochemical, NADPH fluorescence (AID 622;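 active = fluorescence slope higher than the sample average by over 3 SD, cut at about -0.22 in these data, passing the limit was not always enough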;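 note: slope of raw intensity against log time taken from 70 to 1610 s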); conditions: recombinant KvBeta, 4-cyanobenzaldehyde reduction, at 10 µM, stronger effect = higher value
# Voltage-gated potassium channel subunit beta-2 (Rattus norvegicus), sequence (P62483 whole entry, looked up): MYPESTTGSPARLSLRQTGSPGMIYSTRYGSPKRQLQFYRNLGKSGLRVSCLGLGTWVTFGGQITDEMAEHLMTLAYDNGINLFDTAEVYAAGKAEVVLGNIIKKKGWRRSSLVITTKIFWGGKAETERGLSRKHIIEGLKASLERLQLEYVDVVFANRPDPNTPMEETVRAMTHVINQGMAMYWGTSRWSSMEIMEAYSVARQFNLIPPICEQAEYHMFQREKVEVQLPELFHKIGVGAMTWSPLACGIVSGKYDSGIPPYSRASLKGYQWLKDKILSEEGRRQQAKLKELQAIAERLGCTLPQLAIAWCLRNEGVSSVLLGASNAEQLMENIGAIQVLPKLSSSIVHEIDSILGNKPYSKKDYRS
# [5] = target: Voltage-gated potassium channel subunit beta-2 (Rattus norvegicus) (UniProt P62483); assay: KvBeta positive modulators, primary screen, biochemical, NADPH fluorescence (AID 623;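 active = NADPH fluorescence slope more negative than the mean of all samples by about 3 SD, 99.7% confidence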;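 note: fluorescence intensity change per second fitted from 20 to 320 s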); conditions: Recombinant KvBeta, NADPH fluorescence decrease slope, 10 min; at 10 µM; stronger effect = lower value
# [6] = target: Muscarinic acetylcholine receptor M4 (Homo sapiens) (UniProt P08173); assay: compounds altering M4/GIRK thallium flux, either direction, primary screen, M4 allosteric agonist project, cell-based, HEK293 M4/GIRK, BTC-AM (AID 625); conditions: at 10 µM, actives lie on both sides;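 note: thallium influx through GIRK channels coupled to M4 in HEK293 cells with BTC-AM dye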
# Muscarinic acetylcholine receptor M4 (Homo sapiens), sequence (P08173 whole entry, looked up): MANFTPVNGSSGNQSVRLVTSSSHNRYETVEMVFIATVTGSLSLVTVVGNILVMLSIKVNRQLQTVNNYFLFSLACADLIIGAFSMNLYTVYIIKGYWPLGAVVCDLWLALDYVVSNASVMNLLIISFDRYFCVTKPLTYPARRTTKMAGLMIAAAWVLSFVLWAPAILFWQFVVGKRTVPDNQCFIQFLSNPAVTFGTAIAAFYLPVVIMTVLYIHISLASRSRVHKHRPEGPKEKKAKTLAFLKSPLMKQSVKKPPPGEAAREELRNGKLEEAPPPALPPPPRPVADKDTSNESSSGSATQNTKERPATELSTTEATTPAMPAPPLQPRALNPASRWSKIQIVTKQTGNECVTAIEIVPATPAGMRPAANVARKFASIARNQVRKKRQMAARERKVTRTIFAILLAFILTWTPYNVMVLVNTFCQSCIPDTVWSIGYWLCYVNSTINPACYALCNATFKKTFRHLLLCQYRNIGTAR
# How it was run: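 Material: HEK293 cells with M4 receptor and GIRK channels; Times: cells overnight at 37 °C, BTC-AM loading 1 h, reads 2 min total; Technique: kinetic BTC-AM fluorescence sampled at 1 Hz, 10 s pre-addition baseline; Read-out basis: slope over 15–24 s of trace normalized to starting intensity; Controls: carbachol positive, DMSO negative.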
# [7] = inhibitors of Sendai virus-induced IRF3 signaling, primary screen, TLR/RLR signaling modifier project, cell-based, Sendai virus stimulus, luciferase, 10K MLSCN set (AID 602276;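 active = inhibition at or above 50% at 10 µM; inactive = inhibition below 50%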;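 note: firefly luciferase from ISG56 promoter only with Renilla not read in this screen; 0% = Sendai virus plus DMSO and 100% = medium plus DMSO without virus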); conditions: HEK293 RL24 IRF3 luciferase reporter, at 10 µM, stronger effect = higher value
# [8] = inhibitors of poly I:C-induced TLR3 signaling, primary screen, cell-based, poly I:C stimulus, luciferase, 10K MLSCN set (AID 602277;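 active = inhibition of the reporter signal at or above 50%; inactive = inhibition below 50%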); conditions: HEK293-TLR3 RL24 IRF3 luciferase reporter, at 10 µM, stronger effect = higher value
SMILES,cell count [1],inhibition [1],inhibition of aggregation [2],nuclei count [2] [%],inhibition [3],nuclei count [3] [%],fluorescence slope [4],NADPH fluorescence slope [5],fluorescence slope [6],inhibition [7],inhibition [8]
CCOC(=O)c1c(NCc2ccc3c(c2)OCO3)c2ccccc2[nH]c1=O,509,-9.9% (inactive),16.6% (inactive),94.1,-51.7% (inactive),111,-0.252 (inactive),-2.6e-05 (inactive),0.00507 (inactive),12.5% (inactive),-13.3% (inactive)
COc1ccc2c(c1)Sc1ccccc1N2CCN(C)C,676,-8.8% (inactive),2.5% (inactive),117,-11.3% (inactive),103,-0.573 (inactive),-2.9e-05 (inactive),0.00495 (inactive),8.63% (inactive),14.5% (inactive)
CCOC(=O)N1CCN(S(=O)(=O)c2cc(C)c(C)cc2C)CC1,373,2.8% (inactive),-7.2% (inactive),99.3,-69.5% (inactive),137,-0.459 (inactive),-1.8e-05 (inactive),0.00447 (inactive),13.4% (inactive),20.2% (inactive)
CCOc1cc(C(=O)NCC2CCCO2)cc(OCC)c1OCC (configuration not stated),430,-9.3% (inactive),-3.9% (inactive),106,-133% (inactive),102,-0.213 (inactive),-3.4e-05 (inactive),0.00818 (inactive),15.1% (inactive),9.52% (inactive)
CC(Sc1nnnn1-c1ccccc1)C(=O)Nc1ccc(Cl)cn1 (configuration not stated),570,-12.8% (inactive),-5.6% (inactive),108,-139% (inactive),131,-0.426 (inactive),2.6e-05 (inactive),0.00566 (inactive),16% (inactive),19.9% (inactive)
O=C(Nc1cccc(F)c1)c1ccc2c(c1)OCO2,246,-2.1% (inactive),31.8% (inactive),83.5,80.7% (active),85,-0.597 (inactive),1.2e-05 (inactive),0.00384 (inactive),-56.2% (inactive),-121% (inactive)
Cc1[nH]c2ccccc2c(=O)c1CN(C)Cc1ccccc1,270,2.9% (inactive),13.3% (inactive),97.7,-124% (inactive),117,-0.58 (inactive),2e-05 (inactive),0.00538 (inactive),-21% (inactive),-31.5% (inactive)
